These results are taken from PubChem BioAssay.

Broadly, the inhibition is the change of the read-out against control, counted positive when it falls.

Active and inactive are the calls of the source.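 The calls were made as follows, unless noted: active = visual image review flags a hit and inhibition of aggregation exceeds 20%; inconclusive = visual hit but inhibition at or below 20%; inactive = no hit on visual image review.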

A short description of experiment [1]: inhibitors of TNFa-induced NFkB p65 translocation, primary screen, imaging, HUVEC, MLSMR starter and 10KST1 sets (AID 438;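 active = inhibition above 20% together with a positive visual image hit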;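 also: compound added about 3h40 before a 20 min TNFalpha stimulation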;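 as to inhibition: signal is the nuclear over cytoplasmic p65 intensity ratio per well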). The note with it: HUVEC TNFa-induced p65 nuclear translocation; cell count: measured here: nuclei count (cytotoxicity indicator), at 2.08 µM; inhibition: at 2 µM, stronger effect = higher value, 0% TNFa-plus-vehicle, 100% no-TNFa wells.
The nature of experiment [2]: inhibitors of mutant huntingtin aggregation, primary screen, imaging, exon1htt(103Q)mCFP cells, high-content imaging (AID 483).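 Also: compound exposure lasted 3 days before fixation.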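 As to nuclei count: percent of the per-plate median nuclei count of sample wells.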 To be noted: exon1htt(103Q)mCFP cell line, aggregate imaging, at 2 µM; inhibition of aggregation: stronger effect = higher value; nuclei count: measured here: cell count, toxicity.
Experiment [3] in a line: inhibitors of E-selectin induction by TNFa, primary screen, imaging, HUVEC, immunofluorescence, MLSMR starter and 10KST1 sets (AID 487;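 active = visually confirmed hit in the image check and inhibition above 20%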;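 as to inhibition: signal is fraction of cell area covered by stained E-selectin grains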;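 as to nuclei count: 100% = median nuclei count of all wells on the same plate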). The note with it: HUVEC TNFalpha-induced E-selectin immunofluorescence imaging, at 2 µM; inhibition: stronger effect = higher value; nuclei count: measured here: cell number, toxicity.
Experiment [4] deals with Voltage-gated potassium channel subunit beta-2 (Rattus norvegicus) (UniProt P62483). The experiment in a line: KvBeta enzyme negative modulators, primary screen, biochemical, NADPH fluorescence (AID 622;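 active = fluorescence slope higher than the sample average by over 3 SD, cut at about -0.22 in these data, passing the limit was not always enough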;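 also: slope of raw intensity against log time taken from 70 to 1610 s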). To be noted: recombinant KvBeta, 4-cyanobenzaldehyde reduction, at 10 µM, stronger effect = higher value.
Voltage-gated potassium channel subunit beta-2 (Rattus norvegicus), sequence (P62483 whole entry, looked up): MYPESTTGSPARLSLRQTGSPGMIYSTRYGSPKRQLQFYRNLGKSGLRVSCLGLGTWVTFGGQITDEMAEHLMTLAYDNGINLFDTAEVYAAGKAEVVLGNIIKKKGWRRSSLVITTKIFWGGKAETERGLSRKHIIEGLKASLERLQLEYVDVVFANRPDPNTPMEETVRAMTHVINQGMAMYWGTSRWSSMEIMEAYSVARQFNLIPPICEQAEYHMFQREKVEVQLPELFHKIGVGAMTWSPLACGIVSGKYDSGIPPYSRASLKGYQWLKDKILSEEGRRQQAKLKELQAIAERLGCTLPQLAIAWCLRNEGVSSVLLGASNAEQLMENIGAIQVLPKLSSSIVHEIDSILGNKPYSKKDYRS
Experiment [5] has the same target. Nature of the experiment: KvBeta positive modulators, primary screen, biochemical, NADPH fluorescence (AID 623;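 active = NADPH fluorescence slope more negative than the mean of all samples by about 3 SD, 99.7% confidence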;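 also: fluorescence intensity change per second fitted from 20 to 320 s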). The note with it: Recombinant KvBeta, NADPH fluorescence decrease slope, 10 min; at 10 µM; stronger effect = lower value.
In experiment [6] the target is Muscarinic acetylcholine receptor M4 (Homo sapiens) (UniProt P08173). Nature of the experiment: compounds altering M4/GIRK thallium flux, either direction, primary screen, M4 allosteric agonist project, cell-based, HEK293 M4/GIRK, BTC-AM (AID 625;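 active = fluorescence slope after compound addition differing from the mean of all tested samples at 99.7% confidence, mostly higher but some lower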;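 also: thallium influx through GIRK channels coupled to M4 in HEK293 cells with BTC-AM dye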). To be noted: at 10 µM, actives lie on both sides. The method in brief:
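Material – HEK293 cells with M4 receptor and GIRK channels · Buffer or medium – pH 7.3 thallium assay buffer · Doses – one dose, 10 µM final · Timing – cells overnight at 37 °C, BTC-AM loading 1 h, reads 2 min total · Measured by – kinetic fluorescence with BTC-AM dye · Controls – carbachol and DMSO controls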

Experiment [7] can be described thus: inhibitors of Sendai virus-induced IRF3 signaling, primary screen, TLR/RLR signaling modifier project, cell-based, Sendai virus stimulus, luciferase, 10K MLSCN set (AID 602276;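 active = inhibition at or above 50% at 10 µM; inactive = inhibition below 50%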;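 also: firefly luciferase from ISG56 promoter only with Renilla not read in this screen; 0% = Sendai virus plus DMSO and 100% = medium plus DMSO without virus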). To be noted: HEK293 RL24 IRF3 luciferase reporter, at 10 µM, stronger effect = higher value.
Experiment [8] is described as follows: inhibitors of poly I:C-induced TLR3 signaling, primary screen, cell-based, poly I:C stimulus, luciferase, 10K MLSCN set (AID 602277;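 active = inhibition of the reporter signal at or above 50%; inactive = inhibition below 50%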). The note with it: HEK293-TLR3 RL24 IRF3 luciferase reporter, at 10 µM, stronger effect = higher value. (A reporter such as luciferase makes a cellular process visible.)

Muscarinic acetylcholine receptor M4 (Homo sapiens), sequence (P08173 whole entry, looked up): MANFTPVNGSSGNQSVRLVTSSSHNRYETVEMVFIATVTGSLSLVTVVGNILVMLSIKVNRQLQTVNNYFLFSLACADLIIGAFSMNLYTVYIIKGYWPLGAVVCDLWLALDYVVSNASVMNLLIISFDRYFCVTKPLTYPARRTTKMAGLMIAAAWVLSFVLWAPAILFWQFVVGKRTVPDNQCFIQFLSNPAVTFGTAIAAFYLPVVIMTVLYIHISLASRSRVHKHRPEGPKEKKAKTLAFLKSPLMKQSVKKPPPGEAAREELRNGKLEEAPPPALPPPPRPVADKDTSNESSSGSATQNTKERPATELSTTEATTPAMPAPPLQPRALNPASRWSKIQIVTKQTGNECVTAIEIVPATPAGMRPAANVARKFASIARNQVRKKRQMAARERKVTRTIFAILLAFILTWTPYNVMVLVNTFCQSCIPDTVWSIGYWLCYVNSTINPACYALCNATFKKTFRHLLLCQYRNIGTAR

As to `CCCOc1ccc(C2C(C(=O)c3ccc(C)o3)=C(O)C(=O)N2Cc2cccnc2)cc1` (centres undefined), the cell count in experiment [1] was found to be 755. In addition, the inhibition was -2.8% (inactive) in experiment [1], 35.3% (inactive) in experiment [3], 9.82% (inactive) in experiment [7] and 3.74% (inactive) in experiment [8]. Moreover, the inhibition of aggregation in experiment [2] was -9.2% (inactive). For the same compound, the nuclei count in experiment [2] stood at 105%; in experiment [3], 107%. In addition, the fluorescence slope in experiment [4] was -0.495 (inactive); in experiment [6], 0.00434 (inactive). In addition, the NADPH fluorescence slope in experiment [5] was 9.3e-06 (inactive).
Take `Cc1cccc(-n2c(Cc3cc(=O)[nH]c(=O)[nH]3)nnc2SCC(=O)NCc2ccco2)c1`: in experiment [1], the cell count came out at 400. Also, the inhibition in experiment [1] was -4% (inactive); in experiment [3], -15.1% (inactive); in experiment [7], 12.7% (inactive); in experiment [8], 7.93% (inactive). In experiment [2], the inhibition of aggregation was -21.7% (inactive). Further, the nuclei count in experiment [2] stood at 90%; in experiment [3] it was 101%. Moreover, the fluorescence slope in experiment [4] was -0.529 (inactive); in experiment [6] it was 0.00455 (inactive). Besides, the NADPH fluorescence slope in experiment [5] is -4.9e-05 (inactive).
As for `N#Cc1ccc(CSc2nnc(-c3cnccn3)o2)cc1`, the cell count in experiment [1] was determined as 489. Further, the inhibition in experiment [1] is -15% (inactive); in experiment [3], -60.9% (inactive); in experiment [7], 2.28% (inactive); in experiment [8], 5.14% (inactive). Moreover, the inhibition of aggregation in experiment [2] is -20.4% (inactive). Further, the nuclei count in experiment [2] was 106%; in experiment [3] it was 105%. Further, the fluorescence slope was -0.555 (inactive) in experiment [4] and 0.00528 (inactive) in experiment [6]. Also, the NADPH fluorescence slope in experiment [5] is -5.1e-06 (inactive).
As to `Cc1cc(C)n2nc(S(=O)(=O)N(C)Cc3ccccc3)nc2n1`, in experiment [1], the cell count is 560. The inhibition in experiment [1] was -10.1% (inactive); in experiment [3], -35.3% (inactive); in experiment [7] it was -4.55% (inactive); in experiment [8] it was 8.01% (inactive). For the same compound, the inhibition of aggregation in experiment [2] is -1.6% (inactive). In addition, the results for the nuclei count in experiment [2] and in experiment [3] were 110% and 116%, respectively. In addition, the values for the fluorescence slope in experiment [4] and in experiment [6] were -0.313 (inactive) and 0.00664 (inactive), respectively. Further, the NADPH fluorescence slope in experiment [5] is -3.3e-05 (inactive).
As to `COc1ccc(C(=O)Nc2ccc(S(=O)(=O)Nc3nccnc3OC)cc2)cc1OC`, in experiment [1], the cell count came to 459. Besides, the inhibition was 8.1% (inactive) in experiment [1], -126% (inactive) in experiment [3], 21.5% (inactive) in experiment [7] and 34.3% (inactive) in experiment [8]. Moreover, the inhibition of aggregation in experiment [2] is 4.1% (inactive). Besides, the nuclei count is 101% in experiment [2] and 123% in experiment [3]. For the same compound, the fluorescence slope is -0.601 (inactive) in experiment [4] and 0.0057 (inactive) in experiment [6]. Moreover, the NADPH fluorescence slope in experiment [5] was 6.9e-06 (inactive).
In the case of `Cc1cccc(N2CCN(C(=O)Cn3ccc4ccccc4c3=O)CC2)c1C`, the cell count in experiment [1] came out at 340. Also, the inhibition in experiment [1] was 11% (inactive); in experiment [3], -4.9% (inactive); in experiment [7] it was -3.75% (inactive); in experiment [8], -30.8% (inactive). Moreover, the inhibition of aggregation in experiment [2] was 3.8% (inactive). The values for the nuclei count in experiment [2] and in experiment [3] were 95.6% and 94%, respectively. In addition, the figures for the fluorescence slope in experiment [4] and in experiment [6] were -0.568 (inactive) and 0.00591 (inactive), respectively. In addition, in experiment [5], the NADPH fluorescence slope is 2.6e-06 (inactive).
Consider `COc1ccc(-c2cc3nc4n(c(=O)c3s2)CCC4)cc1`, for which the cell count in experiment [1] came out at 433. Besides, the inhibition is 3% (inactive) in experiment [1], -96.4% (inactive) in experiment [3], 12.2% (inactive) in experiment [7] and -34.7% (inactive) in experiment [8]. Further, in experiment [2], the inhibition of aggregation is 4.8% (inactive). The nuclei count in experiment [2] was found to be 88.6%; in experiment [3] it was 139%. For the same compound, the results for the fluorescence slope in experiment [4] and in experiment [6] were -0.467 (inactive) and 0.0055 (inactive), respectively. The NADPH fluorescence slope in experiment [5] was -3.4e-05 (inactive).
As for `CC(=O)Oc1ccc(CCC(C)OC(C)=O)cc1` (centres undefined), in experiment [1], the cell count came out at 634. In addition, the inhibition is -2.9% (inactive) in experiment [1], -0.1% (inactive) in experiment [3], 14.9% (inactive) in experiment [7] and 12.9% (inactive) in experiment [8]. The inhibition of aggregation in experiment [2] was -2.2% (inactive). In addition, the values for the nuclei count in experiment [2] and in experiment [3] were 100% and 84%, respectively. Besides, the fluorescence slope was -0.518 (inactive) in experiment [4] and 0.00491 (inactive) in experiment [6]. For the same compound, in experiment [5], the NADPH fluorescence slope is -5.9e-05 (inactive).
Consider `CCOC(=O)NC(=O)CSc1nnc(C)s1`, for which the cell count in experiment [1] amounted to 804. In addition, the inhibition in experiment [1] is 4.3% (inactive); in experiment [3] it was -130% (inactive); in experiment [7] it was 18.9% (inactive); in experiment [8], 17.5% (inactive). Moreover, the inhibition of aggregation in experiment [2] is -0.4% (inactive). Further, the nuclei count in experiment [2] turned out to be 105%; in experiment [3] it was 135%. Besides, the fluorescence slope in experiment [4] was -0.421 (inactive); in experiment [6], 0.00543 (inactive). Also, in experiment [5], the NADPH fluorescence slope is -9.6e-06 (inactive).
Turning to `CCCN1CCN(C(=O)c2cn(CC(C)C)c(=O)c3cc(OC)c(OC)cc23)CC1`, in experiment [1], the cell count came out at 566. The inhibition in experiment [1] was -25.1% (inactive); in experiment [3], -9.9% (inactive); in experiment [7] it was 15.6% (inactive); in experiment [8] it was 20.6% (inactive). Moreover, in experiment [2], the inhibition of aggregation is -3.2% (inactive). The nuclei count in experiment [2] turned out to be 113%; in experiment [3], 105%. For the same compound, the figures for the fluorescence slope in experiment [4] and in experiment [6] were -0.441 (inactive) and 0.00598 (inactive), respectively. In addition, the NADPH fluorescence slope in experiment [5] is -4.3e-05 (inactive).
Take `COCCNC(=O)CSc1nc(-c2ccc(OC)c(OC)c2)cc(C(F)(F)F)n1`: in experiment [1], the cell count was 430. For the same compound, the inhibition is 3.4% (inactive) in experiment [1], -34.3% (inactive) in experiment [3], 17.7% (inactive) in experiment [7] and 14.6% (inactive) in experiment [8]. Besides, in experiment [2], the inhibition of aggregation is -8.2% (inactive). Besides, the nuclei count was 104% in experiment [2] and 115% in experiment [3]. Also, the fluorescence slope is -0.445 (inactive) in experiment [4] and 0.00332 (inactive) in experiment [6]. Further, in experiment [5], the NADPH fluorescence slope is -0.000127 (inactive).
Take `O=C(NCc1cccnc1)c1cn(CCc2ccccc2)nn1`: the cell count in experiment [1] came out at 569. Further, the inhibition in experiment [1] is -0.4% (inactive); in experiment [3], -48.9% (inactive); in experiment [7] it was 10.9% (inactive); in experiment [8], 16.6% (inactive). Besides, the inhibition of aggregation in experiment [2] was -18.3% (inactive). Besides, the nuclei count was found to be 98.8% in experiment [2] and 110% in experiment [3]. The fluorescence slope in experiment [4] is -0.31 (inactive); in experiment [6], 0.0065 (inactive). The NADPH fluorescence slope in experiment [5] is -2.1e-05 (inactive).
Regarding `COCCn1c(=O)[nH]c2cc(C(=O)N3CCN(c4ccccc4OC)CC3)ccc2c1=O`, in experiment [1], the cell count turned out to be 806. In addition, the inhibition in experiment [1] is -7.9% (inactive); in experiment [3], -28.7% (inactive); in experiment [7], 10.5% (inactive); in experiment [8] it was 12.4% (inactive). In experiment [2], the inhibition of aggregation was 5.5% (inactive). Besides, the nuclei count was 102% in experiment [2] and 117% in experiment [3]. The fluorescence slope in experiment [4] is -0.44 (inactive); in experiment [6], 0.00559 (inactive). In addition, the NADPH fluorescence slope in experiment [5] was 9.4e-06 (inactive).
For the compound `Cc1c(NS(=O)(=O)c2ccc3c(c2)c(=O)n(C)c(=O)n3C)c(=O)n(-c2ccccc2)n1C`, the cell count in experiment [1] came out at 394. Also, the inhibition is -4.4% (inactive) in experiment [1], -27.8% (inactive) in experiment [3], 11.2% (inactive) in experiment [7] and 25% (inactive) in experiment [8]. Moreover, the inhibition of aggregation in experiment [2] was -4.4% (inactive). Besides, the nuclei count in experiment [2] was determined as 124%; in experiment [3], 115%. Besides, the results for the fluorescence slope in experiment [4] and in experiment [6] were -0.412 (inactive) and 0.00512 (inactive), respectively. For the same compound, the NADPH fluorescence slope in experiment [5] is 0.000112 (inactive).
